Here are results for 3 compounds from ChEMBL document CHEMBL3734675, “Synthesis, antimycobacterial and antibacterial activity of fluoroquinolone derivatives containing an 3-alkoxyimino-4-(cyclopropylanimo)methylpyrrolidine moiety” (2015).

Converted amounts (≈) assume the structure as drawn.

In the assay the test system is Mycobacterium tuberculosis. Briefly: Antimycobacterial activity against isoniazid/rifampicin-resistant Mycobacterium tuberculosis 6133 clinical isolate incubated for 7 days by microplate Alamar Blue assay. The format is functional. As to conditions: Mycobacterium tuberculosis, 6133, 168 h. The procedure, abridged:
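Fluorescence read-out. MIC is the lowest concentration that reduces fluorescence by at least 90% relative to the mean of replicate bacterium-only controls. Isoniazid and rifampicin were included as reference drugs.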
For orientation: The colour change of resazurin is a common sign of viable cells or microbes.
As usually defined, the MIC90 is an inhibitory concentration at the 90% level, which refers to growth in some studies and to a panel of isolates in others. Low readings indicate greater potency, high ones weaker potency. For the compound `CCO/N=C1/CN(c2nc3c(cc2F)c(=O)c(C(=O)O)cn3C2CC2)CC1(C)CNC1CC1` (stereo not drawn), the MIC90 came out at 0.11 µg/mL (≈ 0.24 µM). As for `NNC(=O)c1ccncc1` [ISONIAZID], the figure is 4 µg/mL (≈ 29.2 µM). On to `CO[C@H]1/C=C/O[C@@]2(C)Oc3c(C)c(O)c4c(O)c(c(/C=N/N5CCN(C)CC5)c(O)c4c3C2=O)NC(=O)/C(C)=C\C=C\[C@H](C)[C@H](O)[C@@H](C)[C@@H](O)[C@@H](C)[C@H](OC(C)=O)[C@@H]1C` [RIFAMPIN], for which the MIC90 was above 40 µg/mL.
